Source: PubChem
CCR6 antag: CCR6 receptor antagonists, primary screen, cell-based, CHO-K1, luminescence, beta-arrestin, uHTS. 0.49% of 340,000 active. C-C chemokine receptor type 6 (Homo sapiens), P51684. inhibition, % at 20 µM. CHO-K1 CCR6 PathHunter beta-arrestin, CCL20-stimulated;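 active means compounds whose inhibition of the agonist-driven luminescence signal at 20 µM reaches about 50%, limit read from the data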;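 further: cells stimulated with CCL20 at 14 nM final; plate controls were DMSO with CCL20 for no effect and DMSO without agonist for full effect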
Target sequence (P51684 whole entry, looked up): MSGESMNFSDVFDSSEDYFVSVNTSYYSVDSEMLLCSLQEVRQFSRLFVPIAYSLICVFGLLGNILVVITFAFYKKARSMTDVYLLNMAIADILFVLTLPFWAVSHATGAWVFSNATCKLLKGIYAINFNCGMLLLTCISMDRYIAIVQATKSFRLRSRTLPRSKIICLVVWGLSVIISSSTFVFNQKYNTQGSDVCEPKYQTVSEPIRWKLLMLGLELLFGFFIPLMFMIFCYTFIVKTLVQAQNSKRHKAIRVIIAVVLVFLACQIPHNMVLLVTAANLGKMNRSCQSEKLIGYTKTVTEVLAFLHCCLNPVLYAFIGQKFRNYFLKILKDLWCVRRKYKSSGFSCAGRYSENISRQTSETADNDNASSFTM
APJ ag: agonists of human apelin receptor APJ, primary screen, CHO-K1 cells, PathHunter beta-arrestin, luminescence; 0% DMSO wells, 100% apelin; activation, % at 20 µM; 0.11% of 330,000 active; AID 2520, 2010;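 active means activation more than six SD over the plate average, tested at 20 µM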;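 further: 0% = DMSO alone and 100% = apelin-13 at 10 nM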
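Assay system: CHO-K1 APJ beta-arrestin complementation cell line / Compound: single test compound dose, 20 µM final, 1% DMSO / Times: overnight seeding, 90 min compound at 25 °C, 1 h detection / Technique: beta-gal luminescence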
APJ antagonist: antagonists of human apelin receptor APJ, primary screen, CHO-K1 cells, beta-arrestin complementation, luminescence. inhibition, % at 20 µM. 0.32% of 330,000 active. AID 2521, 2010;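 active means inhibition above about 40% at 20 µM, limit read from the data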;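 further: cells challenged with 10 nM apelin-13 agonist together with compound; plate controls were apelin-13 plus DMSO wells for no effect and DMSO wells lacking apelin-13 for full effect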
CXCR6 block: CXCR6 receptor inhibitors, primary screen, cell-based, beta-arrestin, luminescence, CHO-K1 PathHunter, 1536-well. C-X-C chemokine receptor type 6 (Homo sapiens), O00574. AID 602244, 2012. inhibition, % at 20 µM. 0.36% of 360,000 active; in the data active means inhibition above about 34%, passing the limit was not always enough;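 further: antagonist mode with CXCL16 agonist at 10 nM final; 0% = 10 nM CXCL16 with DMSO and 100% = unstimulated wells without agonist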
EBI2 block: EBI2 receptor antagonists, beta-arrestin recruitment, primary screen, cell-based, luminescence, 7a,25-OHC stimulation, uHTS; inhibition, % at 5 µM; 7a,25-OHC stimulated; AID 651636, 2012; 0.81% of 360,000 active; G-protein coupled receptor 183 (Homo sapiens), P32249; in the data active means inhibition above about 38%;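 further: enzyme fragment complementation signal reports receptor beta-arrestin coupling in cells; 0% = agonist plus DMSO wells and 100% = wells without agonist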
HTR2A ag: mouse Htr2a agonists via beta-arrestin recruitment, primary screen, cell-based, luminescence; activation, % at 7.6 µM; CHO-K1 mHTR2A beta-arrestin complementation; percent of 30 µM serotonin response; 5-hydroxytryptamine receptor 2A (Mus musculus), P35363; 0.66% of 360,000 active;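 active means activation above a run cutoff, the mean activation of all tested compounds plus 3 SD, cut at about 14% in these data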;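 further: 0% = plate median of compound wells and 100% = 30 µM serotonin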
CXCR6 antag conf: CXCR6 receptor antagonists, confirmation, cell-based, single concentration, beta-arrestin, luminescence; shares compounds with CXCR6 block; CHO-K1 CXCR6 PathHunter beta-arrestin; inhibition, % at 20 µM; 65% of 700 active; AID 602409, 2012;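 active means mean inhibition over four retests above 40%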;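 further: receptor stimulated with 10 nM CXCL16 agonist; beta-galactosidase fragment complementation upon beta-arrestin recruitment to receptor; plate controls were CXCL16 plus DMSO for no effect and DMSO without CXCL16 for full effect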
* marks the source's active call; other numbers are inactive results. A selection: hits, their analogues and other compounds. The true share with any hit is near 2.1%.

For CC(C)C[C@@H](CN1CCCC1CN1C(=S)NC[C@@H]1Cc1ccccc1)N1C[C@H](Cc2ccc(O)cc2)N(CCc2ccccc2)C1=S (some centres undefined) the results were CXCR6 block 0, EBI2 block 22 and HTR2A ag -8.
For COC(=O)c1ccc(C(=O)OC)c(-n2c(=O)c3ccccc3c3ccccc3c2=O)c1 the results were CCR6 antag 57*, APJ ag -3, APJ antagonist 18, CXCR6 block 40*, EBI2 block 6, HTR2A ag 1 and CXCR6 antag conf 40.
For O=C(CNc1cccc([N+](=O)[O-])c1)N/N=C/c1ccc(F)cc1 the results were CCR6 antag -1, APJ ag 0, APJ antagonist -2, CXCR6 block 5, EBI2 block 24 and HTR2A ag -5.
Screening COc1cccc(CC(=O)Nc2nc3c(s2)C(=O)CC(C)(C)C3)c1 returned CCR6 antag 13, APJ ag 0, APJ antagonist -31, CXCR6 block 0, EBI2 block 1 and HTR2A ag -2.
`CC(Oc1ccc(Br)cc1)C(=O)Nc1nc(-c2ccccn2)cs1` (centres undefined) gave CCR6 antag 84*, APJ ag -20, APJ antagonist 39, CXCR6 block 93*, EBI2 block 6, HTR2A ag -17 and CXCR6 antag conf 86*.
Screening Cc1ccc2c(CN3CCCCC3)cc(=O)oc2c1 returned CCR6 antag 10, APJ ag -3, APJ antagonist 14, CXCR6 block 3, EBI2 block 2 and HTR2A ag -4.
Cc1ccc(-c2c(C)sc3ncn(CC(=O)N4CCOCC4)c(=O)c23)cc1C was read as CCR6 antag 9, APJ ag -4, APJ antagonist -4, CXCR6 block 3, EBI2 block -8 and HTR2A ag 1.
`O=C(NCc1ccccc1Cl)C(=O)NCC(c1ccco1)N1CCOCC1` (centres undefined) gave CCR6 antag 5, APJ ag 0, APJ antagonist -23, CXCR6 block -3, EBI2 block -7 and HTR2A ag -2.
For O=C(COC(=O)CCN1C(=O)C2CC=CCC2C1=O)NCCc1ccccc1 (centres undefined) the results were CCR6 antag 10, APJ ag 5, APJ antagonist -25, CXCR6 block -9, EBI2 block 9 and HTR2A ag 6.
O=C(Nc1cc(-c2ccccc2)nn1-c1c(Cl)cccc1Cl)c1ccc(F)cc1 was read as CCR6 antag 10, APJ ag -1, APJ antagonist 10, CXCR6 block 1, EBI2 block -1 and HTR2A ag -4.
For Cc1c(Cl)cccc1NC(=S)NC(=O)c1cncc(Br)c1 the results were CCR6 antag 33, APJ ag -3, APJ antagonist 16, CXCR6 block 42*, EBI2 block 6, HTR2A ag -4 and CXCR6 antag conf 35.
Screening CCCC/C=C1/CCC(CN(C)C)C1=O (centres undefined) returned CCR6 antag 52*, CXCR6 block 34*, EBI2 block -1, HTR2A ag -2 and CXCR6 antag conf 48*.
`Cc1cccc(NC(=S)N/N=C/c2ccc([N+](=O)[O-])s2)c1` gave APJ ag -5, APJ antagonist 18, CXCR6 block 56*, EBI2 block 32, HTR2A ag -4 and CXCR6 antag conf 53*.
Screening COc1ccc2nc(C)cc(Nc3ccc(C)cc3)c2c1 returned CCR6 antag 12, APJ ag -2, APJ antagonist 4, CXCR6 block 58*, EBI2 block 16, HTR2A ag 2 and CXCR6 antag conf 1.
`COc1cccc(-n2nc(C#N)c(Cl)cc2=O)c1` gave CCR6 antag 36, APJ ag -3, APJ antagonist 49*, CXCR6 block 50*, EBI2 block 47*, HTR2A ag -4 and CXCR6 antag conf 51*.
Screening O=C1CN(C(=O)CSc2nc3cc(Cl)ccc3c(=O)n2Cc2ccccc2)c2ccccc2N1 returned CCR6 antag 56*, APJ ag -7, APJ antagonist 29, CXCR6 block 43*, EBI2 block 26, HTR2A ag 5 and CXCR6 antag conf 47*.
Screening CCOC(=O)C1(Cc2ccc(Cl)cc2)CCN(Cc2ccon2)CC1 returned CCR6 antag 4, APJ ag -1, APJ antagonist 19, CXCR6 block 70*, EBI2 block -12, HTR2A ag -1 and CXCR6 antag conf 5.
Screening CC(=O)Nc1ccc(/C=C/C(=O)c2ccc3c(c2)OCCO3)cc1 returned CCR6 antag 11, APJ ag 0, APJ antagonist 13, CXCR6 block 8, EBI2 block 10 and HTR2A ag 4.
For COCCNC(=S)NNC(=O)c1cc(-c2cccnc2)nc2ccccc12 the results were CCR6 antag 15, APJ ag -3, APJ antagonist -2, CXCR6 block 7, EBI2 block 5 and HTR2A ag -5.
CCn1nc(C(=O)Nc2nc(-c3ccccn3)cs2)c2ccccc2c1=O was read as CCR6 antag 14, APJ ag 3, APJ antagonist -10, CXCR6 block 11, EBI2 block -15 and HTR2A ag 10.
For CC(OC(=O)c1nn(C)c(=O)c2ccccc12)C(=O)NC1CCCCC1C (centres undefined) the results were CCR6 antag -1, APJ ag -4, APJ antagonist 22, CXCR6 block 5, EBI2 block 1 and HTR2A ag 4.
NNc1ccc2c(C(F)(F)F)cc(C(F)(F)F)nc2n1 was read as CCR6 antag 44, APJ ag -5, APJ antagonist 10, CXCR6 block 26, EBI2 block -5 and HTR2A ag 3.
For O=C(Nc1ccc(Oc2ccccc2)cc1)c1csc([C@@H]2O[C@H](CO)[C@H](O)[C@H](O)[C@H]2O)n1 the results were CXCR6 block 48*, EBI2 block 10, HTR2A ag -7 and CXCR6 antag conf 52*.
For CC(=O)OC1CCC2(C)C(CCC3C4CC=C(C(C)=O)C4(C)OC(=O)CC32)C1 (centres undefined) the results were CXCR6 block 50*, EBI2 block 52*, HTR2A ag -1 and CXCR6 antag conf 46*.
For Nc1nnc(SCC(=O)OCC(=O)c2ccccc2Br)s1 the results were CCR6 antag 13, APJ ag 0, APJ antagonist 4, CXCR6 block 49*, EBI2 block -4, HTR2A ag 11 and CXCR6 antag conf 9.
